Hits are enriched below; roughly 12% of the tested compounds scored in any of these assays.
Autophagy mod = autophagy modulators in MEF cells, primary screen, imaging, high-content, MEF GFP-LC3; MEF GFP-LC3 puncta imaging; test concentration mostly 10 µM; calls only at 10 µM (by protocol); 0.98% of 190,000 active; AID 463193, 2010;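 active = percentage of spot-positive cells more than 3 SD above its plate mean, without a fluorescence outlier flag or 80% toxicity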;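 also: spot-positive cell cutoff set from DMSO-treated cells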
b-catenin transl = modulators of beta-catenin nuclear translocation, primary screen, imaging, HeLa cells, immunofluorescence, high-content. 0.3% of 190,000 active. nuclear translocation activity, % at 5 µM;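 active = nuclear translocation activity above 50% at 5 µM, with a well cell count of 50 or more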;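 also: per-cell ratio of nuclear to cytoplasmic median beta-catenin stain intensity; plate controls were DMSO negative control for no effect and GSK-3 inhibitor IX positive control for full effect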
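Test system: human HeLa cells, native beta-catenin. Compound dosing: 5 µM primary single dose, 0.1% DMSO, 0.02–20 µM confirmation series. Incubation: compound exposure 24 h at 37°C. Detection: beta-catenin immunostaining with DAPI counterstain, 20x imaging, 6 fields/well. Read-out basis: Nuclear/cytoplasmic beta-catenin signal ratio, % activation.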
Dynein transport = inhibitors of GR-EGFP nuclear translocation, primary screen, dynein cargo transport inhibitor project, imaging, high-content, 3617.4 mouse cells; test concentration mostly 20 µM; stimulated with dexamethasone, 1 µM; hits give low values; z-score, hits read low; 0.47% of 220,000 active;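 active = plate z-score of nuclear minus cytoplasmic receptor signal below a set negative limit, without overly bright fluorescence or cell loss, cut at about -3.5 in these data, passing the limit was not always enough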;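 also: z-score of nuclear minus cytoplasmic ring GR-EGFP intensity difference per well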
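Also added – dexamethasone, 1.0 µM final · Buffer or medium – tet-free, stripped-serum medium · Schedule – induction 48 h, compound 1 h, agonist 30 min · Detection – formaldehyde fixation, Hoechst nuclear stain, 10x automated fluorescence imaging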
Lmaj promast = Leishmania major promastigote growth inhibition, primary screen; Leishmania major promastigotes, resazurin fluorescence viability; inhibition, % at 10 µM; AID 1063, 2008; 9% of 200,000 active; in the data active = inhibition above about 50%;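 also: promastigotes grown with compound for 44 hours at 28 °C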
CHOP inhibitor = inhibitors of CHOP promoter induction, primary screen, cell-based, unfolded protein response, luciferase reporter; CHO-K1 CHOP-promoter luciferase, tunicamycin-induced, 15-18 h; inhibition, % at 10 µM; 3.8% of 220,000 active; AID 2732, 2010;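 active = compounds that reduced the stress-induced luciferase reporter signal by more than about 70% of percent inhibition, limit read from the data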;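 also: 0% = tunicamycin plus vehicle and 100% = wells without tunicamycin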
MT stabilizer = microtubule stabilizers in HeLa cells, primary screen, imaging, high-content imaging; HeLa tubulin immunostaining HCS, 24 h; share of cells brighter than vehicle mean+2SD; % tubulin-high responders, % at 10 µM; 0.83% of 200,000 active;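 active = plate Z-score above 3 for both tubulin-high and condensed-nucleus cell shares, with cell loss under 80%, at 10 µM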;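 also: anti alpha tubulin signal scored within the nucleus-defined area of each cell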
CHOP inh conf = retest of CHOP induction inhibitors, confirmation, cell-based; shares compounds with CHOP inhibitor; CHO-CHOP promoter luciferase reporter, tunicamycin-induced, luminescence; inhibition, % at 10 µM; 45% of 2,100 active;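 active = mean of three repeat readings of reporter signal inhibition above a set limit, cut at about 70% in these data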;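 also: 0% = tunicamycin plus vehicle and 100% = wells lacking tunicamycin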
Starred values were filed as active, the others as inactive; i = inactive; . = no result given.

SMILES | Autophagy mod | b-catenin transl | Dynein transport | Lmaj promast | CHOP inhibitor | MT stabilizer | CHOP inh conf
CCCCn1c(=O)[nH]c(=O)c2c1nc(-c1ccc(OCCC)c(OCC)c1)n2C | . | -0.1 | -0.287 | . | 100.5* | . | 91.1*
O=C(CSc1ccc(Cl)cc1)Nc1cccc(-c2nc3ccccc3[nH]2)c1 | i | 0.2 | -1.08 | -2.2 | 98.6* | 2.0 | -54.8
CCC(C)(C)NC(=O)C(c1cccn1C)N(Cc1ccc(OC)cc1)C(=O)Cn1nnc2ccccc21 (stereo unspecified) | i | -0.1 | 0.486 | 39.8 | 103.3* | 3.3 | 58.9
Cc1cc2ncn(/N=C/c3ccc4c(c3)OCO4)c2cc1C | i | -2.9 | -0.243 | 17.0 | 96.3* | 4.3 | 66.5
O=c1[nH]c(/C(Cl)=C/c2cc(Cl)ccc2O)nc2cc(Cl)ccc12 | i | 4.0 | -1.35 | 49.2 | 99.6* | 2.7 | 23.3
CC(C)c1ccc2[nH]c(O)c(N=NC(=O)c3cccc(S(=O)(=O)Nc4ccc(Cl)cc4)c3)c2c1 | i | 0.7 | 0.236 | -0.1 | -4.5 | 4.4 | .
O=C(NNC(=O)c1cccs1)Nc1cccc(Cl)c1 | i | . | -0.302 | 3.1 | 3.2 | 1.5 | .
COc1cc(/C=N/Nc2nc(Nc3ccccc3)nc(N3CCCCC3)n2)ccc1OCC(=O)O | i | -1.0 | -0.867 | -11.3 | 16.2 | 4.9 | .
COc1ccc(C2CC(=O)N3C(=C2C#N)SCC3(O)c2ccccc2)cc1 (stereo unspecified) | i | -6.1 | -0.509 | 48.9 | 19.4 | 2.6 | .
CCOC(=O)C1=C(O)/C(=C\c2cc(C)n(-c3ccccc3F)c2C)N=C1C | i | -1.8 | 0.095 | 35.5 | 10.7 | 4.0 | .
O=C(NCc1ccco1)c1ccc(=O)oc1 | i | 0.6 | 1.14 | -7.9 | 13.7 | 7.6 | .
O=C(CCc1nnc(-c2ccc3c(c2)OCO3)o1)NC(c1cccnc1)C(F)(F)F (stereo unspecified) | i | -1.7 | 0.42 | 32.3 | 9.9 | 1.4 | .
Cc1ccc2[nH]c3c(c2c1)CN(C(=O)CN1CCN(c2cccc(C)c2C)CC1)CC3 | i | . | -1.57 | 65.9* | 102.5* | 2.5 | 112.3*
CCCc1nc(SCC(=O)Nc2ccccc2)c2c(=O)n(C)c(=O)n(C)c2n1 | i | 1.4 | -0.375 | -7.0 | 98.5* | 8.7 | 23.2
COc1cc(Cn2c(=O)oc3ccc(C)cc32)ccc1OC(C)C | i | 1.3 | -0.694 | 1.3 | 28.7 | 5.8 | .
COc1ccc(C(=O)c2c(C(F)(F)F)oc3c2C(=O)c2ccccc2C3=O)cc1OC | i | . | 0.364 | 100.3* | 105.9* | 6.1 | 70.6
Cc1cc(C)n(C(=O)CNC(=O)CCc2ccccc2)n1 | i | 0.0 | -0.0973 | -4.5 | -19.6 | 5.9 | .
Cc1ccc(CNC(=O)c2ccc(NC(=O)CCS(=O)(=O)c3cccs3)cc2)cc1 | i | 1.5 | -0.177 | -0.9 | 45.7 | 2.2 | .
Cc1cc(S(N)(=O)=O)c(N)c(S(N)(=O)=O)c1 | . | -1.5 | 0.304 | . | -4.9 | . | .
COc1ccc(-c2[nH]ncc2CN2CCC(C(=O)c3ccc(F)cc3)CC2)cc1 | . | -1.2 | -1.1 | . | 5.8 | . | .
COc1ccc(-c2cc(-c3n[nH]c(=S)n3-c3cccc4ccccc34)[nH]n2)cc1 | i | 0.3 | -0.724 | 30.0 | -13.7 | 3.0 | .
CCOC(=O)c1c(CC(C)C)csc1NC(C)=O | i | . | -1.12 | -1.9 | 56.0 | 1.8 | .
CCc1nn(CC(=O)NCCCN(CC)c2cccc(C)c2)c(=O)c2cc3occc3n12 | i | 1.3 | -1.06 | -2.6 | 103.8* | 2.3 | 31.0
O=C(N/N=C/c1ccccn1)c1cc(-c2ccc3ccccc3c2)n[nH]1 | i | 6.6 | 0.0103 | 84.1* | 103.0* | 10.6 | 114.5*
Cc1ccc(-n2nnnc2SCC(=O)Nc2sccc2C#N)cc1 | i | 2.3 | -0.267 | -4.5 | 22.5 | 4.1 | .
SMILES | Autophagy mod | b-catenin transl | Dynein transport | Lmaj promast | CHOP inhibitor | MT stabilizer | CHOP inh conf
NC(=S)n1[nH]c(-c2ccc([N+](=O)[O-])cc2)c(N=Nc2ccc(O)cc2)c1=O | i | . | -0.558 | 97.5* | 106.7* | 1.0 | -20.5
COc1ccc(/C=C2\C(=O)NC(=S)N2C(=O)c2ccc(F)cc2)cc1 | i | -1.6 | 3.15 | 3.8 | 97.3* | 4.7 | 25.9
O=C(CCCSc1nnnn1-c1cccc2ccccc12)c1ccc(F)cc1 | i | 1.9 | 1.85 | 0.2 | 18.0 | 3.0 | .
C=CCC(C(=O)OC)(C(=O)OC)c1ccc(C(F)(F)F)cc1[N+](=O)[O-] | i | 0.5 | -1.1 | 2.3 | 6.5 | 2.6 | .
Cc1cccc(NC(=O)CN2C(=O)N/C(=C/c3cc(C)n(C(C)C)c3C)C2=O)c1 | i | . | -0.373 | 35.7 | 69.6 | 1.3 | .
CN(C)N1C(N)=C(C#N)C(c2cccs2)C2=C1CC(C)(C)CC2=O (stereo unspecified) | i | -1.7 | 0.193 | 8.5 | -0.9 | 3.7 | .
COc1cc(/C=C/C(=O)OCC(=O)NCCC2=CCCCC2)ccc1O | i | -0.6 | -0.794 | -7.1 | 14.4 | 4.0 | .
Nc1nnc(CC(=O)N/N=C/c2ccc(-c3ccc(Cl)cc3Cl)o2)s1 | . | 0.3 | 1.48 | . | 62.1 | . | .
O=C(O)CC12CC3CC(C1)CC(n1ncc(N4CCC5(CC4)OCCO5)c(Cl)c1=O)(C3)C2 | . | -0.1 | 0.705 | . | 4.4 | . | .
CCOc1ccc(C(=O)Nc2ccc(NC(=O)c3ccco3)c(Cl)c2)cc1Br | i | -1.1 | -0.457 | -2.7 | 41.5 | 3.8 | .
O=C(CSc1ccccn1)NC1CCCC1 | i | 2.8 | 2.12 | 1.3 | -6.2 | 1.9 | .
Cc1cccc2c1N(CCOc1ccc(C(C)(C)C)cc1)C(=O)C2=O | i | -1.5 | 0.577 | 7.5 | 99.8* | 4.4 | 1.1
Cc1nn(Cc2ccc(Cl)cc2Cl)c(C)c1NC(=O)Cn1nc([N+](=O)[O-])c(Cl)c1C | i | 2.7 | -0.0107 | -6.5 | 100.1* | 3.4 | 32.6
COc1ccc(NS(=O)(=O)c2ccc(O)c(NC(=O)c3cc4c(C)nn(-c5ccc(F)cc5)c4s3)c2)cc1 | i | -0.2 | -0.871 | -17.0 | 108.2* | 1.6 | 114.8*
N#CC(c1ccccc1O)N1N=C(c2ccccc2)CC1c1ccccc1 (stereo unspecified) | . | 0.5 | 1.11 | . | 97.1* | . | 26.1
CCN(CC)c1ccc(/C=N/NC(=S)NCc2ccccc2)c(O)c1 | i | -1.7 | -0.00299 | 3.4 | 100.5* | 13.9 | -65.8
Cn1cnnc1SCC(=O)Nc1ccc(OCc2ccccc2)cc1 | i | -0.4 | -0.707 | -8.2 | -23.3 | 2.6 | .
CC(/C=N/n1c(C2CCCCC2)n[nH]c1=S)=C\c1ccccc1 | i | 0.1 | -0.485 | -5.9 | 107.2* | 1.3 | 101.5*
